# Test results as given in PubChem BioAssay.
# Activity calls are given as the source filed them.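 How the source made its calls, unless noted: active means inhibition at or above 50% relative to wild type and mutant plate controls; inactive means inhibition below 50%.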
# Tests used:
# [1] = inhibitors of TNFa-induced NFkB p65 translocation, primary screen, imaging, HUVEC, MLSMR starter and 10KST1 sets (AID 438;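 active means inhibition above 20% together with a positive visual image hit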;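 further: compound added about 3h40 before a 20 min TNFalpha stimulation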;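 on inhibition: signal is the nuclear over cytoplasmic p65 intensity ratio per well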); conditions: HUVEC TNFa-induced p65 nuclear translocation; cell count: measured here: nuclei count (cytotoxicity indicator), at 2.08 µM; inhibition: at 2 µM, stronger effect = higher value, 0% TNFa-plus-vehicle, 100% no-TNFa wells
# [2] = inhibitors of E-selectin induction by TNFa, primary screen, imaging, HUVEC, immunofluorescence, MLSMR starter and 10KST1 sets (AID 487;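 active means visually confirmed hit in the image check and inhibition above 20%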;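 on inhibition: signal is fraction of cell area covered by stained E-selectin grains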;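 on nuclei count: 100% = median nuclei count of all wells on the same plate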); conditions: HUVEC TNFalpha-induced E-selectin immunofluorescence imaging, at 2 µM; inhibition: stronger effect = higher value; nuclei count: measured here: cell number, toxicity
# [3] = DUSP6 inhibitors restoring Erk phosphorylation by chemical complementation, primary imaging in DUSP6-transfected HeLa (AID 609;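 active means compounds giving at least 50% inhibition in the cell-based MKP-3 phosphatase rescue imaging test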;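 on inhibition: phospho-Erk level distribution per well compared with pooled transfected vehicle control wells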); conditions: HeLa MKP-3 transfected, phospho-Erk imaging KS statistic, at 10 µM, cells stimulated with TPA for 15 min
# [4] = target: Dual specificity protein phosphatase 6 (Homo sapiens) (UniProt Q16828); assay: as above; conditions: HeLa MKP-3 transfected, phospho-Erk imaging KS statistic; at 10 µM; stronger effect = higher value; cells stimulated with TPA for 15 min
# [5] = target: Voltage-gated potassium channel subunit beta-2 (Rattus norvegicus) (UniProt P62483); assay: KvBeta enzyme negative modulators, primary screen, biochemical, NADPH fluorescence (AID 622;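 active means fluorescence slope higher than the sample average by over 3 SD, cut at about -0.22 in these data, passing the limit was not always enough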;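 further: slope of raw intensity against log time taken from 70 to 1610 s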); conditions: recombinant KvBeta, 4-cyanobenzaldehyde reduction, at 10 µM, stronger effect = higher value
# [6] = target: Voltage-gated potassium channel subunit beta-2 (Rattus norvegicus) (UniProt P62483); assay: KvBeta positive modulators, primary screen, biochemical, NADPH fluorescence (AID 623;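 active means NADPH fluorescence slope more negative than the mean of all samples by about 3 SD, 99.7% confidence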;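 further: fluorescence intensity change per second fitted from 20 to 320 s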); conditions: Recombinant KvBeta, NADPH fluorescence decrease slope, 10 min; at 10 µM; stronger effect = lower value
# [7] = target: Alpha-2C adrenergic receptor (Homo sapiens) (UniProt P18825); assay: modulators of alpha2C/GIRK thallium flux, primary screen, cell-based, HEK293 alpha2C/GIRK1/2 (AID 624;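 active means fluorescence slope after compound addition differing from the mean of all screened samples at 99.7% confidence, in either direction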;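 further: slope of fluorescence ratio to pre-addition baseline per second over 15 to 24 s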); conditions: thallium flux BTC fluorescence, at 10 µM, actives lie on both sides
# [8] = inhibitors of larval lipid processing in zebrafish, primary screen, whole organism, PED6 fluorescence, gall bladder and intestine (AID 686;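 active means a full or partial loss of lipid-probe fluorescence in the fish gall bladder, intestine or both, judged by eye; inactive means no fluorescence loss, or compound toxic to the fish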;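 further: larvae 5 to 7 days old with five fish per well; signal comes from phospholipase A2 cleavage of quenched PED6 carried via bile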); conditions: Zebrafish larvae PED6 lipid processing, fluorescence scoring; screened at 20 µM (by protocol)
# Method in brief: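 Incubation: overnight exposure of larvae to compound plus PED6 / Test system: live zebrafish larvae aged 5-7 days, whole organism / Amount: 5 larvae per well / Read-out basis: visual per-well fluorescence inhibition score / Signal: visual fluorescence microscopy scoring of gall bladder, gut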
# [9] = inhibitors of Chlamydomonas gravitaxis, primary screen, whole organism, Chlamydomonas reinhardtii, WT vs cilia-less mutant, absorbance, 96-well (AID 463189); conditions: OD600 absorbance, 2 days, at 10 µM, stronger effect = higher value;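 further: 0% = wild type cc124 cells in DMSO and 100% = ciliumless bld1 mutant cells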
# [10] = measured here: cell density z-score
# [11] = measured here: nuclear c-Myc green intensity z-score
# [12] = measured here: nuclear pErk red intensity z-score, stronger effect = higher value
# Chain of Dual specificity protein phosphatase 6 (Homo sapiens) (Q16828 whole entry, looked up): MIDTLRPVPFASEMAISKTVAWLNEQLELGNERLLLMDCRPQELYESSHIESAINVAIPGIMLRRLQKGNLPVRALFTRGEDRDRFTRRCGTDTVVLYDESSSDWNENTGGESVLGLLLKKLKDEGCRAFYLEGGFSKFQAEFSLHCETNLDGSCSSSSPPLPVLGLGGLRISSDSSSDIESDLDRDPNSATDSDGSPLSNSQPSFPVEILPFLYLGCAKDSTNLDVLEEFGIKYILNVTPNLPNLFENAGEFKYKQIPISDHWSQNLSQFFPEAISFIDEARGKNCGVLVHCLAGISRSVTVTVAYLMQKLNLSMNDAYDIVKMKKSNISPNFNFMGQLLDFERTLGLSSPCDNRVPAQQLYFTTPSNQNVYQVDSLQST
# Chain of Voltage-gated potassium channel subunit beta-2 (Rattus norvegicus) (P62483 whole entry, looked up): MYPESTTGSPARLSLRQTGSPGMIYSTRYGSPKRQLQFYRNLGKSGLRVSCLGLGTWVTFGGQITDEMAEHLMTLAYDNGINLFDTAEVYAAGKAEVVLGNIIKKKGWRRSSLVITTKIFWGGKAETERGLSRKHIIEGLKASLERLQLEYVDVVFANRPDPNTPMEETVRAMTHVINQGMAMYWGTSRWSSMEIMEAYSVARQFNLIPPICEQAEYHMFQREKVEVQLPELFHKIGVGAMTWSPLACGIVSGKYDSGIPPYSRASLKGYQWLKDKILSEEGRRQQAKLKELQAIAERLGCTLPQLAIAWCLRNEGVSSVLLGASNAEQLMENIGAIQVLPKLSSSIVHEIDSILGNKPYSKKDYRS
# Chain of Alpha-2C adrenergic receptor (Homo sapiens) (P18825 whole entry, looked up): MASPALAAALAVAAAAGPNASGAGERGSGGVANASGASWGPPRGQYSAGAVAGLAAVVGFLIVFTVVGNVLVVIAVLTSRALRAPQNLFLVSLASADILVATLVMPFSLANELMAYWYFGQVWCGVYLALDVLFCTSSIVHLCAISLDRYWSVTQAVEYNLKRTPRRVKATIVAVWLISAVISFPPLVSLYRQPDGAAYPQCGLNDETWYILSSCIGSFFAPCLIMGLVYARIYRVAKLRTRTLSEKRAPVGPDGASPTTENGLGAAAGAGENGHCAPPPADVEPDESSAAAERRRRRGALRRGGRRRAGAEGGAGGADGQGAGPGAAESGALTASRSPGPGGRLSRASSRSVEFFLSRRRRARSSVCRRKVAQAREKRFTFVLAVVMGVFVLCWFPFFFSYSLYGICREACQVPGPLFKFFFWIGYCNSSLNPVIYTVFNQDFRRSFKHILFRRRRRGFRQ
SMILES,cell count [1],inhibition [1],inhibition [2],nuclei count [2] [%],"z-score [3, 10]","z-score [3, 11]","z-score [3, 12]",inhibition [4],fluorescence slope [5],NADPH fluorescence slope [6],slope [7],outcome [8],inhibition [9]
CS(=O)(=O)CCC(C(=O)n1nnc2ccccc21)N1C(=O)c2ccccc2C1=O (stereo unspecified),342,-6.4% (inactive),-46.5% (inactive),134,0.823,-0.696,-1.53,3.42% (inactive),-0.419 (inactive),-5.5e-05 (inactive),0.00572 (inactive),inactive,26% (inactive)
O=C(NCc1ccccc1)c1ccc(=O)[nH]n1,328,-0.3% (inactive),-132% (inactive),98.8,-0.814,0.951,-1.98,11.3% (inactive),-0.456 (inactive),-0.00047 (inactive),0.00499 (inactive),inactive; toxic,-6.14% (inactive)
COc1ccc(C(CC(=O)O)NC(=O)OC(C)(C)C)cc1 (stereo unspecified),352,-12.3% (inactive),-60.6% (inactive),167,0.0535,0.856,1.62,-7.01% (inactive),-0.414 (inactive),-0.000134 (inactive),0.00454 (inactive),inactive,-3.6% (inactive)
CCOC(=O)COn1c(=O)c(-c2ccco2)[n+]([O-])c2ccccc21,534,1.6% (inactive),3.6% (inactive),130,2.03,1.19,-0.23,8.76% (inactive),-0.283 (inactive),-1.2e-05 (inactive),0.00422 (inactive),inactive,34.2% (inactive)
Cc1ccccc1OCc1nc2ccccc2c(=O)n1NC(=O)c1ccco1,346,-13.7% (inactive),-57% (inactive),104,0.846,0.49,-1.53,19.3% (inactive),-0.498 (inactive),-1.5e-05 (inactive),0.00616 (inactive),inactive,24.1% (inactive)
O=C(O)c1nsc(Cl)c1Cl,628,-18.8% (inactive),39.2% (inactive),170,-0.315,-1.86,0.801,-6.06% (inactive),-0.386 (inactive),-3.3e-06 (inactive),0.00603 (inactive),inactive,6.17% (inactive)
COc1cccc(-c2nc(N3CCN(Cc4ccccc4)CC3)c3ccccc3n2)c1O,578,-4.5% (inactive),7% (inactive),126,-0.018,0.0703,0.663,3.5% (inactive),-0.272 (inactive),8.6e-06 (inactive),0.0051 (inactive),inactive,8.35% (inactive)
COc1ccccc1N1CCN(CCOc2c(OC)cccc2OC)CC1,492,-10.5% (inactive),-105% (inactive),116,-1.56,1.65,0.711,-3.98% (inactive),-0.469 (inactive),-0.000262 (inactive),0.00445 (inactive),inactive,-3.94% (inactive)
CN=C1c2cc3c(Br)c(OC)ccc3n2CCN1C,550,-16.9% (inactive),-28.8% (inactive),142,0.29,-0.368,0.361,8.31% (inactive),-0.493 (inactive),-5.7e-05 (inactive),0.00409 (inactive),inactive; toxic,-2.97% (inactive)
O=C(Nn1cnnc1)C(c1ccccc1)c1ccccc1,338,-3.7% (inactive),-164% (inactive),159,1.4,0.734,1.08,1.75% (inactive),-0.417 (inactive),-7.3e-05 (inactive),0.00619 (inactive),inactive,17.9% (inactive)
Cc1ccc(N2C(=O)CC(N(O)C3CC(=O)N(c4ccc(C)cc4)C3=O)C2=O)cc1 (stereo unspecified),364,0% (inactive),28.2% (inactive),126,0.996,0.402,0.988,-0.584% (inactive),-0.427 (inactive),-0.000136 (inactive),0.0056 (inactive),inactive,54.9% (active)
Cc1ccc(S(=O)(=O)NC(=O)NCc2ccc3c(c2)OCO3)cc1,396,-2.3% (inactive),-36.4% (inactive),91.6,-0.395,0.582,-0.563,5.57% (inactive),-0.485 (inactive),-0.000226 (inactive),0.00482 (inactive),inactive,-10% (inactive)
COc1cc(C2NC(=O)NC(C)=C2C(=O)Nc2cccc(C)c2C)cc(OC)c1OC (stereo unspecified),566,-3.3% (inactive),-47.5% (inactive),183,0.296,0.344,-0.592,-2.91% (inactive),-0.35 (inactive),-1.5e-05 (inactive),0.00551 (inactive),inactive,-6.92% (inactive)
CCOC(=O)CSc1nc(N(C)C)nc(N(C)C#N)n1,570,-6.8% (inactive),-140% (inactive),113,0.476,-0.876,-1.19,5.57% (inactive),-0.478 (inactive),-0.00031 (inactive),0.00712 (inactive),inactive,-9.74% (inactive)
Cc1cc(OCCN2CCCCC2)nc2ccccc12,482,6.3% (inactive),-39.5% (inactive),95,1.18,-0.61,-0.992,26.3% (inactive),-0.332 (inactive),1.4e-05 (inactive),0.0054 (inactive),inactive,39.2% (inactive)
CCc1[nH]nc2c1C(c1ccc(Br)s1)C(C#N)=C(N)O2 (stereo unspecified),504,-7.7% (inactive),-85.9% (inactive),152,-0.154,1.13,-0.858,-8.27% (inactive),-0.312 (inactive),1.7e-05 (inactive),0.00536 (inactive),inactive,15.9% (inactive)
O=C(c1coc(=O)c(Br)c1)N1CCCc2ccccc21,384,-0.8% (inactive),-39.7% (inactive),134,-0.336,-1.15,0.12,3.42% (inactive),-0.437 (inactive),-8e-05 (inactive),0.00466 (inactive),inactive,36.5% (inactive)
N#Cc1c(-c2ccco2)cc(C2CC2)nc1N,528,-3.5% (inactive),-51.8% (inactive),107,-1.1,-0.229,-0.103,-1.12% (inactive),-0.43 (inactive),-0.00027 (inactive),0.00359 (inactive),inactive,-5.69% (inactive)
CCOC(=O)c1c(CNCCN(CC)CC)n(C)c2cc(Br)c(OC)cc12,321,3.8% (inactive),-25% (inactive),77.4,-0.115,0.118,-0.0858,1.75% (inactive),-0.439 (inactive),-8.8e-06 (inactive),0.00617 (inactive),inactive,28.1% (inactive)
CCOC(=O)c1cc2c(=O)n3cccc(C)c3nc2n(C)c1=N,622,-8.8% (inactive),-51.9% (inactive),142,1.38,-1.25,-0.0406,6.04% (inactive),-0.436 (inactive),-8.5e-05 (inactive),0.00241 (inactive),inactive,119% (active)
Cc1nnc(SCc2nc3ccccc3[nH]2)s1,417,-9.9% (inactive),-178% (inactive),172,1.08,-0.712,-0.186,-5.89% (inactive),-0.368 (inactive),-5.3e-05 (inactive),0.00478 (inactive),inactive,9.63% (inactive)
Cc1ccc(C(C)C)c(OCCNc2nc3c(c(=O)n(C)c(=O)n3C)n2C)c1,605,-26.5% (inactive),-61.7% (inactive),165,-0.12,-0.388,2.45,-4.27% (inactive),-0.422 (inactive),-5.2e-05 (inactive),0.0063 (inactive),inactive,-2.79% (inactive)
CCOC(=O)CC1=NC(=O)CS1,636,-20.6% (inactive),-40.7% (inactive),179,-0.153,-1.04,1.51,-5.62% (inactive),-0.455 (inactive),-5.7e-05 (inactive),0.00579 (inactive),inactive,11.6% (inactive)
Cn1c(OCc2cccnc2)nc2c1c(=O)n(Cc1ccc(Cl)cc1)c(=O)n2C,653,-7.1% (inactive),6.1% (inactive),156,-0.404,0.0478,1.27,2.46% (inactive),-0.505 (inactive),-9.6e-05 (inactive),0.00416 (inactive),inactive,66.4% (active)
CCOC(=O)CSc1nc(-c2ccncc2)ccc1C#N,688,-16.1% (inactive),-23.4% (inactive),174,-1.46,-0.434,0.758,-3.95% (inactive),-0.355 (inactive),-2e-05 (inactive),0.00882 (inactive),inactive,-7.15% (inactive)
CCOC(=O)c1c(NC(=O)CCN2CCOCC2)sc2c1CC(C)(C)OC2,658,-8.1% (inactive),-45.3% (inactive),163,0.476,1.14,0.27,-7.28% (inactive),-0.422 (inactive),-3e-05 (inactive),0.00607 (inactive),inactive,-12.8% (inactive)
Cc1cc(C)nc(N(C#N)CC(=O)N(c2ccccc2)C(C)C)n1,584,-10.3% (inactive),50% (inactive),140,-1.19,-0.154,2.33,-11% (inactive),-0.345 (inactive),-2.8e-05 (inactive),0.00548 (inactive),inactive,5.11% (inactive)
